Compound activity: PubChem, several laboratories
Keap1 Nrf2 FP = Keap1-Nrf2 protein-protein interaction inhibitors, primary screen, biochemical, fluorescence polarization, single point; inhibition, % at 9.4 µM; AID 504523, 2011; Keap1 Kelch-Nrf2 peptide fluorescence polarization, 1536-well; Kelch-like ECH-associated protein 1 (Homo sapiens), Q14145; hit rate 0.15% among 340,000; in the data active = inhibition above about 12%;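 note: human Keap1 Kelch domain with fluorescein labeled Nrf2 9mer peptide probe; 0% = neutral control wells and 100% = peptide positive control; higher means more block of Keap1 binding to Nrf2 peptide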
Target sequence (Q14145 whole entry, looked up, the tested form may be a part): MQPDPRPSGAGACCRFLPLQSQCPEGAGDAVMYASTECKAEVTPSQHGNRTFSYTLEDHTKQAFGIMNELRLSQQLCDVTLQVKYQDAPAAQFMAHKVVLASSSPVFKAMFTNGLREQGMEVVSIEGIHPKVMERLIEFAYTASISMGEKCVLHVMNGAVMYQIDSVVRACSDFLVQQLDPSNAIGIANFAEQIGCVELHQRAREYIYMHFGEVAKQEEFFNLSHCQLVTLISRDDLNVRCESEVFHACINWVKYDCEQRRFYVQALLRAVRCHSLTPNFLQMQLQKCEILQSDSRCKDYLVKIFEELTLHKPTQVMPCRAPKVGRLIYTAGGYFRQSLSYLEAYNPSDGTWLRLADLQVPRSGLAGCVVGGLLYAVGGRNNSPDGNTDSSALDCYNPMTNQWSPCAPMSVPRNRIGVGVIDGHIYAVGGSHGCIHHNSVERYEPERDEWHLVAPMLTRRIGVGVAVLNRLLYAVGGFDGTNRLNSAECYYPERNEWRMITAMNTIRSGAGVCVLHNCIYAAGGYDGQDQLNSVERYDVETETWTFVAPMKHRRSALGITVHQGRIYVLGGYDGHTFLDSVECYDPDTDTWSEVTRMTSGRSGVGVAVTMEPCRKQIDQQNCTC
CAL PDZ FP-1 = CAL PDZ peptide-binding inhibitors, primary screen, biochemical, fluorescence polarization, Cer-tagged CAL PDZ, HTS. purified CAL PDZ, TMR-peptide fluorescence polarization, 1 h. hit rate 0.02% among 330,000. inhibition, % at 20 µM. Golgi-associated PDZ and coiled-coil motif-containing protein (Homo sapiens), Q9HD26. AID 504414, 2011;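 active = highest replicate inhibition of at least 40%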;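 note: plate controls were DMSO neutral control wells for no effect and unlabeled competitor peptide control wells for full effect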
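System: purified tagged CAL PDZ domain construct (CerCALP). Schedule: 1 h incubation at room temperature before polarization reading. Medium: 25 mM sodium phosphate pH 7.4, 150 mM NaCl, TCEP, IgG, Thesit. Read-out: percent inhibition from loss of millipolarization. Measured by: FP readout, S and P plane fluorescence. Probe or stimulus: fluorescent TMR peptide probe.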
Cardiac RTF inh = cardiac RTF calcium sensitivity inhibitors, primary screen, biochemical, IANBD-TnC fluorescence, EC70 calcium; Troponin I, cardiac muscle (Homo sapiens) + Troponin T, cardiac muscle (Homo sapiens) + …; IANBD-labeled cardiac RTF, Ca2+ fluorescence; inhibition, % at 7.15 µM; hit rate 0.12% among 340,000; AID 493244, 2011;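 active = inhibition above the mean inhibition of all tested compounds plus 3 SD, cut at about 17% in these data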;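 note: assay run at fixed EC70 calcium of 1.6 mM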
CAL PDZ FP-2 = untagged CAL PDZ binding inhibitors, primary screen, biochemical, fluorescence polarization, HTS | inhibition, % at 24.9 µM | AID 602252, 2012 | hit rate 0.92% among 300,000 | purified CAL PDZ, TMR-peptide fluorescence polarization, 1 h | Golgi-associated PDZ and coiled-coil motif-containing protein (Homo sapiens), Q9HD26;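 active = mean inhibition of at least 30% with at least half of replicates also reaching 30%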;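 note: 0% = DMSO neutral control and 100% = excess unlabeled competitor peptide PRC23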
C-LANA FP = inhibitors of KSHV C-LANA binding to DNA, primary screen, biochemical, fluorescence polarization, FAM-LBS DNA, MBP-C-LANA, single point; inhibition, % at 9 µM; Kaposi's sarcoma herpesvirus LANA C-terminal domain (residues 932-1162) DNA binding; hit rate 0.078% among 340,000;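 active = highest replicate inhibition at or above 60% at 9 µM, even if other replicates fall short; inactive = all replicates below 60% inhibition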;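 note: 0% = neutral control wells and 100% = 4 µM acridine orange control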
RTF Ca sens act = cardiac RTF calcium sensitivity activators, primary screen, biochemical, IANBD-TnC fluorescence, EC20 calcium | Troponin I, cardiac muscle (Homo sapiens) + Troponin T, cardiac muscle (Homo sapiens) + … | IANBD-labeled TnC RTF fluorescence at EC20 calcium; 0% EC20 calcium, 100% full calcium | activation, % at 7.2 µM | hit rate 0.24% among 340,000;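 active = activation above the mean over all tested compounds plus 3 SD, cut at about 30% in these data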;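 note: rise in fluorescence read as greater calcium sensitivity of cardiac thin filaments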
RTF Ca inh conf = cardiac RTF calcium sensitivity inhibitors, confirmation, biochemical, fluorescence readout; reconstituted cardiac thin filaments; AID 504635, 2011; shares compounds with Cardiac RTF inh; inhibition, % at 7.15 µM; hit rate 8% among 360; in the data active = inhibition above about 18%
Numbers without * were called inactive; i = inactive; / = not tested or not shown; + = active, no number; ! = a repeat was not active. Sampled rows, rich in hits. Any-hit rate of the full collection: about 1.3%.

SMILES | Keap1 Nrf2 FP | CAL PDZ FP-1 | Cardiac RTF inh | CAL PDZ FP-2 | C-LANA FP | RTF Ca sens act | others
Cc1[nH]nc2ccc(-c3cncc(OC[C@@H](N)Cc4c[nH]c5ccccc45)c3)cc12 | -5 | -7 | -2 | -5 | 1 | 1
CN(C)c1ccc(/C=C2/C(=N\O)C3CCN2CC3)cc1 | -6 | 0 | -4 | -2 | 1 | 6
C[CH2][Hg][S]c1ccccc1C(=O)O | i | 0 | + | 10 | 0 | i | RTF Ca inh conf=i
COc1cc(CNCCc2ccc3c(c2)OCO3)ccc1O | -7 | -1 | -4 | / | -1 | 0
O=c1[nH]c(=O)n(C2CCCCC2)c(O)c1/C=C/C=Nc1ccccc1 | -109 | 16 | -83 | -1 | -3 | 55*
COC(=O)C1=C(c2cccc(C#N)c2)C[C@@H]2CC[C@H]1N2C(=O)NCc1ccco1 | -7 | 0 | 0 | -2 | -1 | -3
CCOC(=O)c1ccc(N2C(=O)CC(N3CC=C(c4ccc(F)cc4)CC3)C2=O)cc1 (centres undefined) | -1 | 0 | -1 | / | 1 | 4
COC(=O)C1=C(c2cccc(Cl)c2)C[C@@H]2CC[C@H]1N2C(=O)N1CCCC1 | 1 | -1 | -3 | -2 | 1 | 1
COCc1c(CN)cnc(C)c1N | -6 | -1 | -8 | -1 | 3 | 0
COc1ccc(-n2c(O)c(/C=C/C=Nc3ccccc3)c(=O)[nH]c2=O)cc1 | -249 | 0 | -223 | -3 | -70 | 202*
COC(=O)C1=C(c2ccc(OC)c(OC)c2)C[C@@H]2CC[C@H]1N2C(=O)N1CCC(C)CC1 | 0 | -4 | -4 | 41* | 1 | 0
COc1cc(OC)c(OC)cc1/C=C1\C(=O)NC(=O)N(Cc2ccccc2)C1=O | -7 | 0 | -4 | 67* | 0 | 0
C=CCn1c(O)c(/C=C/C=Nc2ccccc2)c(=O)[nH]c1=O | 3 | 0 | -4 | -2 | 2 | 2
CC(C)COC(=O)c1ccccc1C(=O)OCC(C)C | -4 | 0 | -4 | 3 | 2 | 14
CCOCCCn1c(N)c(C(=O)Nc2sc3c(c2C(=O)OC)CCCC3)c2nc3ccccc3nc21 | -10 | 0 | -35 | 7 | -1 | 52*
COC1C(C)OC(OC2CC(C)(O)Cc3cc4c(c(O)c32)C(=O)c2c(O)cc3c(c2C4=O)OC2OC3(C)C(O)C(N(C)C)C2O)C(OC)C1(C)OC (centres undefined) | -66 | 1 | i | -6 | 52 | 678*
O=c1[nH]c(=O)n(-c2ccccc2)c(O)c1/C=C/C=Nc1ccccc1 | -108 | 0 | -71 | 0 | -26 | 78*
Cc1nc2cc(F)ccc2n1C1CCN(Cc2nnnn2CCc2ccccc2)CC1 | 1 | -2 | 18* | 4 | 0 | 3 | RTF Ca inh conf=-3
NC(=O)c1ccc(OCCC(O)N2CC=C(c3ccc(F)cc3)CC2)cc1 (centres undefined) | 0 | -2 | 95* | 7 | -1 | -2 | RTF Ca inh conf=-4
COc1ccc(-n2c(O)c(/C(C)=N/Nc3ccccc3)c(=O)[nH]c2=O)cc1 | -7 | -1 | -4 | / | 4 | 12
Cc1ccc(-n2c(O)c(/C=C/C=Nc3ccccc3)c(=O)[nH]c2=O)cc1 | -18 | 1 | -39 | -3 | -8 | 39*
COc1ccc(-c2nn(Cc3ccccc3)cc2C(=O)NC2CC2)cc1OC | 0 | 0 | -2 | 3 | 0 | -5
CCCNS(=O)(=O)c1ccc(OCC(=O)N2CCN(Cc3ccc4c(c3)OCO4)CC2)cc1 | -3 | -2 | 18* | -3 | -1 | 3 | RTF Ca inh conf=-3
CC12CCC(=O)CC1CCC1C2C(=O)CC2(C)C1CCC2(C)O (centres undefined) | 3 | -1 | -3 | -5 | 0 | 3
O=c1[nH]c(=S)n(-c2ccc(Cl)cc2)c(O)c1C=Nc1ccc(N2CCOCC2)cc1 | 0 | 1 | -18 | 5 | 2 | 4
SMILES | Keap1 Nrf2 FP | CAL PDZ FP-1 | Cardiac RTF inh | CAL PDZ FP-2 | C-LANA FP | RTF Ca sens act | others
CC(=O)O[C@@H]1CC[C@]2(C)C3CC[C@]4(C)C(=O)[C@H](O)CC4C3[C@@H](OC(C)=O)C[C@H]2C1 (some centres undefined) | -3 | -1 | 2 | 78* | -2 | -3
O=c1[nH]c(=O)n(C2CCCCC2)c(O)c1C=Nc1ccc(N2CCOCC2)cc1 | -2 | 0 | -7 | / | 198* | 7
CCn1c(O)c(C=Nc2ccc(N3CCOCC3)cc2)c(=O)n(CC)c1=S | -6 | -2 | -12 | 8 | 5 | 130*
Cc1ccc(-n2c(C)nc3cc(Cl)ccc3c2=O)nc1 | -1 | -2 | -3 | -2 | 0 | 2
CCCCCCCCC(=O)NCc1ccc(O)c(OC)c1 | -1 | 0 | 19* | -5 | 1 | 3 | RTF Ca inh conf=-3
NCCc1cc(O)c(O)cc1O | 1 | 0 | 26*! | 0 | 2 | -9 | RTF Ca inh conf=3
CCOC(=O)C1CCCN(c2ccc([N+](=O)[O-])c3nonc23)C1 (centres undefined) | -11 | 4 | -481 | 4 | 90* | 393*
Cc1cc(Cl)ccc1OCC(=O)O | -5 | 0 | 13 | -4 | -1 | -3
CC(=NCCc1ccccc1)c1c(O)[nH]c(=O)[nH]c1=O | -5 | 1 | -14 | -6 | 2 | 7
CC[C@H](C)/C=C(C)/C=C/C1=CC2=C(Cl)C(=O)[C@](C)(OC(C)=O)C(=O)C2=CO1 | -9 | 9 | 39* | -1 | 23 | -35 | RTF Ca inh conf=21*
CC12CC(=O)C3C(CCC4CC(=O)C=CC43C)C1CCC2=O (centres undefined) | -4 | -1 | 2 | 0 | 0 | -3
O=c1[nH]c(O)c(C=NCCc2ccccc2)c(=O)[nH]1 | 0 | -1 | -1 | 84* | 1 | 4
CC(C)(C)C(=O)O[C@H]1CC[C@@]2(C)C(=CC(=O)C3C2CC[C@]2(C)C(=O)[C@H](O)CC32)C1 (some centres undefined) | 2 | 0 | -6 | -8 | 0 | -3
Cc1cc(Cl)ccc1OC(C)C(=O)O (centres undefined) | 1 | 0 | 20* | -4 | 3 | 5
